# Sampled rows, rich in hits. Any-hit rate of the full collection: about 0.72%.
# mIAP act – activators of mouse IAP, primary screen, biochemical, luminescence, uHTS. actives 0.24% (n = 330,000). activation factor at 10 µM. muIAP, CDP-Star luminescence, 30 min; stronger effect = higher value; 1 = vehicle-only enzyme signal, 0 = enzyme-free wells. intestinal alkaline phosphatase [Mus musculus];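 active = activation factor of at least 2 at 20 µM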
#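 System: mouse IAP enzyme. Reagent: CDP-Star chemiluminescent phosphatase substrate. Benchmarks: DMSO wells, no-enzyme wells. Times: 30 min enzyme-substrate-compound incubation at room temperature. Detection: luminescence from enzymatic CDP-Star hydrolysis. Doses: test compounds delivered from DMSO solution.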
# hIAP inh – human IAP inhibitors, primary screen, biochemical, luminescence, uHTS; Intestinal-type alkaline phosphatase (Homo sapiens), P09923; purified IAP, CDP-Star luminescence, 30 min; inhibition, % at 10 µM; actives 0.12% (n = 330,000); AID 2544, 2010;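 active = inhibition reaching a set limit with compound at 10 µM in the primary screen, cut at about 35% in these data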;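 also: plate controls were DMSO wells with enzyme for no effect and no-enzyme buffer wells for full effect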
# Target sequence (P09923 whole entry, looked up): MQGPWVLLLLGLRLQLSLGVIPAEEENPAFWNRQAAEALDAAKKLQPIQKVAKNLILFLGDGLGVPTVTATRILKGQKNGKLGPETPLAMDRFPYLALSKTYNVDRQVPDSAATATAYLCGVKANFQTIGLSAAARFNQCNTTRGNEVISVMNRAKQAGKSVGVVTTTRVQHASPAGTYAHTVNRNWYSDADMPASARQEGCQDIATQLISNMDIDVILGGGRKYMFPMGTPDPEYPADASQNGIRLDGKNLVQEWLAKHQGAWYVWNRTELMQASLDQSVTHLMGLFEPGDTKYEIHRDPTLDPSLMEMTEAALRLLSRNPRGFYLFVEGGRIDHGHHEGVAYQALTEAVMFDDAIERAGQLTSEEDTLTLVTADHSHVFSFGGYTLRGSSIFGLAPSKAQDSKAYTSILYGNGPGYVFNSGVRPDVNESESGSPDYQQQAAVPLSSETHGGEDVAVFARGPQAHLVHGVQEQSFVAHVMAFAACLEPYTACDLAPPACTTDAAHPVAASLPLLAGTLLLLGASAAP
# bIAP inhibitor – bovine intestinal alkaline phosphatase inhibitors, primary screen, selectivity assay for TNAP inhibitor project, biochemical, bovine IAP, CDP-star luminescence; purified bovine IAP, 30 min; inhibition, % at 20 µM; 190,000 tested, under 10 active;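 active = over 50% inhibition of intestinal alkaline phosphatase at 20 µM in the single-dose screen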
#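 System: Purified bovine intestinal alkaline phosphatase (IAP) enzyme | Input: IAP diluted 1/65,000,000 in the well | Also added: CDP-star chemiluminescent phosphatase substrate, 30 µM final | Dosing: 20 µM single dose | Times: Enzyme reaction for 30 min at room temperature | Detection: Luminescence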
# hIAP act – human IAP activators, primary screen, biochemical, luminescence, uHTS; actives 0.16% (n = 330,000); purified human IAP, CDP-Star luminescence, 30 min; stronger effect = higher value; 1 = vehicle-only enzyme, 0 = enzyme-free background; activation factor at 10 µM;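 active = activation factor of the enzyme at least 2-fold when tested at 20 µM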
# bIAP act – bovine intestinal alkaline phosphatase activators, primary screen, biochemical, bovine IAP, CDP-star luminescence; alkaline phosphatase, intestinal [Bos taurus]; purified bovine IAP, 30 min; stronger effect = higher value; fold of DMSO-control signal, blank-subtracted; AID 1016, 2008; activation factor at 20 µM; actives 0.17% (n = 200,000);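 active = activation factor of 2 or more at 20 µM, a signal rise over negative controls twice the positive control's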
# mIAP block – inhibitors of mouse IAP, primary screen, biochemical, luminescence, uHTS | intestinal alkaline phosphatase [Mus musculus] | purified mouse IAP, CDP-Star luminescence, 30 min | inhibition, % at 10 µM | actives 0.2% (n = 330,000) | AID 2806, 2010;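 active = inhibition of at least 40% at 10 µM in the primary screen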;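 also: plate controls were DMSO with enzyme for no effect and no enzyme wells for full effect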
# mIAP inh confirm – inhibitors of mouse IAP, confirmation, biochemical, luminescence, single concentration | shares compounds with mIAP block | purified mouse IAP, CDP-Star luminescence, 30 min | inhibition, % at 10 µM | actives 4.7% (n = 11,000);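 active = inhibition of at least 40% at 10 µM in either of the two replicates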;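 also: plate controls were DMSO wells with enzyme for no effect and buffer wells lacking enzyme for full effect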
# Active calls of the source: *; i = inactive; nt = not tested or not shown.
SMILES,mIAP act,hIAP inh,bIAP inhibitor,hIAP act,bIAP act,mIAP block,mIAP inh confirm
O=C(CC1Nc2cccc3cccc(c23)NC1=O)Nc1ccccc1 (stereo unspecified),0.63,-9,-8,1.1,1.1,37,nt
O=C(CN(Cc1cccs1)C(=O)CCC(=O)Nc1ccccn1)NCc1ccccc1,1,-16,1,1.2,1,-4,nt
CC(=O)Nc1ccc(S(=O)(=O)/N=C2/NC(=O)/C(=C\c3ccco3)S2)cc1,0.54,5,-18,0.95,1.2,46*,49*
Cc1ccc(NS(=O)(=O)c2ccc(C(=O)NNC(=O)c3ccccc3O)cc2)cc1,0.65,-66,nt,1.7,nt,35,nt
O=C1CC(c2ccco2)CC(O)=C1C=Nc1cc(Cl)ccc1O (stereo unspecified),0.36,-68,-42,1.7,1.4,64*,70*
S=C(NCc1ccccc1)NC1CCSc2ccccc21 (stereo unspecified),4.4*,-6,nt,1.1,nt,-342,-151
CC(C)(C)OC(=O)NCCCCCc1cn([C@@H](CO)C(=O)NCCCCCCCCCCC(=O)N2CCN(C(=O)OC(C)(C)C)CC2)nn1,1.1,9,nt,0.91,nt,-7,nt
Cn1cc(Br)c(C(=O)N/N=C/c2cc3c(cc2Cl)OCO3)n1,1,-30,nt,1.3,nt,-2,nt
CC(C)CC(C(=O)Nc1oc(-c2ccco2)c(-c2ccco2)c1C#N)N1C(=O)c2ccccc2C1=O (stereo unspecified),0.55,-11,-2,1.1,1,45*,48*
COc1ccc(NC(=O)CN(C)S(=O)(=O)c2ccc3[nH]c(=O)oc3c2)cc1,0.85,-5,nt,1.1,nt,14,nt
Cc1noc(-c2ccccc2)c1NC(=O)Nc1ccccc1,1.5,1,nt,0.99,nt,-49,nt
CC(C)NC(=O)Nc1ccc2c(c1)C(=O)N([C@H](C)CO)C[C@H](C)[C@@H](CN(C)S(=O)(=O)c1cccs1)O2,1.4,2,nt,0.98,nt,-42,nt
O=C(N/N=C/c1ccc([N+](=O)[O-])o1)c1ccc(NS(=O)(=O)c2cccs2)cc1,0.5,-8,nt,1.1,nt,50*,59*
S=C(NCC1CCCO1)Nc1ccc(Cl)c(Cl)c1 (stereo unspecified),1.2,2,10,0.98,0.9,-18,nt
O=C(CN1CCCC1)Nc1ccc(F)cc1,0.92,1,6,0.99,0.9,8,nt
O=C(Nc1cccc(Cl)c1)Nc1nc(-c2ccccc2)cs1,2.8*,-13,nt,1.1,0.4,-184,-116
C#CCOCCOCCOCCNc1nc(N2CCN(C(=O)CCCCCCCCCCNC(=O)Cn3cc(C[C@@H](C)O)nn3)CC2)nc(N2CCN(C(=O)CCCCCCCCCCNC(=O)[C@H](CCCN=C(N)N)n3cc(C[C@@H](C)CC)nn3)CC2)n1,4.9*,0,nt,0.99,nt,-391,-468
CCOc1ccc(CNC(=O)C2CCN(c3nnc(C)c4c(C)n(-c5ccc(C)cc5)nc34)CC2)cc1,0.86,-47,nt,1.5,nt,14,nt
CCN1/C(=C/C=C/c2oc3ccc(-c4ccccc4)cc3[n+]2CC)Oc2ccc(-c3ccccc3)cc21,0.35,-36,-56,1.4,1.6,65*,50*
COCc1ccc(CN2CCC(n3nccc3NC(=O)CCCc3ccccc3)CC2)o1,1,-33,nt,1.3,nt,-4,nt
O=C(O)CC(CCc1ccccc1)OC1OC(CO)C(O)C(O)C1O (stereo unspecified),0.24,0,nt,1,nt,76*,80*
Cc1ccc(C(=O)NCC(=O)OCC(=O)c2ccc(Br)s2)cc1,0.93,-8,nt,1.1,nt,7,nt
CCS(=O)(=O)n1nc(-c2ccco2)nc1SC,0.78,1,6,0.99,0.9,22,36*
O=c1oc2ccccc2c(Nc2cccc(O)c2)c1[N+](=O)[O-],0.52,15,27,0.85,0.7,48*,50*
COc1ccc(NC(=O)Nc2cccc3c2O[C@H](CN(C)Cc2ccc(-c4ccccc4)cc2)[C@@H](C)CN([C@H](C)CO)C3=O)cc1,1.1,4,nt,0.96,nt,-15,nt
SMILES,mIAP act,hIAP inh,bIAP inhibitor,hIAP act,bIAP act,mIAP block,mIAP inh confirm
Nc1cc2nc3ccccc3oc-2cc1=O,0.49,3,nt,0.97,nt,50*,42*
CCCCC[C@H](O)/C=C/[C@H]1CCC(=O)[C@@H]1CCCCCCC(=O)N1CCCCC1CO (stereo partly specified),1.1,-7,nt,1.1,nt,-6,nt
COc1ccc(NC(=O)Nc2ccccc2)cc1S(=O)(=O)N1CCCCC1,4.5*,-67,-6,1.7,1.1,-346,-187
O=C(NCc1csc2ccccc12)Nc1cc(Cl)cc(Cl)c1,3.7*,4,nt,0.96,nt,-271,-145
Cc1ccc(C)c(NS(=O)(=O)c2ccc3[nH]c(=O)oc3c2)c1,0.16,-7,-6,1.1,1.1,84*,89*
CCc1cc(Cn2nc(-c3ccccc3)cc2C(=O)NCc2cccc(C(F)(F)F)c2)on1,3.4*,5,nt,0.95,nt,-244,-152
O=C(/C=C/c1ccc(O)c(O)c1)OC(Cc1ccc(O)c(O)c1)C(=O)O (stereo unspecified),0.23,31,nt,0.69,nt,77*,78*
CC(C)N1CC(C(=O)Nc2ccccc2)CC1=O (stereo unspecified),1,-15,7,1.2,0.9,-2,nt
Cn1c(N)c(C(=O)CSc2nnc3n2CCCCC3)c(=O)n(C)c1=O,1.1,0,nt,1,nt,-5,nt
COc1ccc(CCNC(=O)COC(=O)CNS(=O)(=O)c2ccc(SC)c([N+](=O)[O-])c2)cc1,1.1,-7,nt,1.1,nt,-11,nt
CCCCOc1ccc(C(=O)NNC(=O)C2C3CCC(C3)C2C(=O)O)cc1 (stereo unspecified),0.95,-3,nt,1,nt,5,nt
O=C(CNC(=S)N(CCCN1CCOCC1)Cc1cccs1)NCCN1CCOCC1,1,7,15,0.93,0.9,-2,nt
O=c1c(-c2c(O)cc(O)c3c(=O)cc(-c4ccc(O)cc4)oc23)c(-c2ccc(O)cc2)oc2cc(O)cc(O)c12,0.41,9,nt,0.91,nt,59*,65*
CCCC1=NN2C(=N)/C(=C\c3ccc(SCc4ccco4)o3)C(=O)N=C2S1,0.43,11,17,0.89,0.8,57*,70*
O=C(O)CC(C(=O)O)N1C(=O)/C(=C/C=C/c2ccco2)SC1=S (stereo unspecified),0.26,-2,nt,1,nt,74*,80*
COc1cc(/C=C2/SC(=S)N(Cc3ccccc3)C2=O)ccc1O,0.72,4,nt,0.96,nt,28,nt
O=C(O)c1ccc(NS(=O)(=O)c2ccc3c(c2)C2C=CCC2C(c2ccccc2F)N3)cc1 (stereo unspecified),0.94,7,11,0.93,0.9,6,nt
O=C(O)COc1ccccc1Cc1ccccc1,0.97,-11,4,1.1,1,3,nt
